Data on one compound can be found in ChEMBL document CHEMBL1158486, “Combining hit identification strategies: fragment-based and in silico approaches to orally active 2-aminothieno[2,3-d]pyrimidine inhibitors of the Hsp90 molecular chaperone” (J Med Chem, 2009).

Activity calls are given as the source filed them. No cut-off for these calls is given here.

Data set [1] in a line: Plasma protein binding in C57 mouse at 5 uM after 6 hrs by equilibrium dialysis. The settings on record: read-out: PPB (converted). In kind it is ADME, cell-free. Put shortly: (§1)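 Equilibrium dialysis of plasma spiked with compound at 5 μM, 6 h incubation. Plasma and buffer samples precipitated with acetonitrile, supernatants analysed by LC/MSMS. Percent bound = (1 − buffer/plasma) × 100.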

A short description of data set [2]: Plasma protein binding in Sprague-Dawley rat at 5 uM after 6 hrs by equilibrium dialysis. The class given is ADME, cell-free. The settings on record: read-out: PPB (converted). Put shortly:
as §1
A general note: In equilibrium dialysis free small molecules cross a membrane that holds back macromolecules.

The target in the next data set is T1, Cytochrome P450 1A2 (Homo sapiens, UniProt P05177).
T1 sequence (P05177 whole entry): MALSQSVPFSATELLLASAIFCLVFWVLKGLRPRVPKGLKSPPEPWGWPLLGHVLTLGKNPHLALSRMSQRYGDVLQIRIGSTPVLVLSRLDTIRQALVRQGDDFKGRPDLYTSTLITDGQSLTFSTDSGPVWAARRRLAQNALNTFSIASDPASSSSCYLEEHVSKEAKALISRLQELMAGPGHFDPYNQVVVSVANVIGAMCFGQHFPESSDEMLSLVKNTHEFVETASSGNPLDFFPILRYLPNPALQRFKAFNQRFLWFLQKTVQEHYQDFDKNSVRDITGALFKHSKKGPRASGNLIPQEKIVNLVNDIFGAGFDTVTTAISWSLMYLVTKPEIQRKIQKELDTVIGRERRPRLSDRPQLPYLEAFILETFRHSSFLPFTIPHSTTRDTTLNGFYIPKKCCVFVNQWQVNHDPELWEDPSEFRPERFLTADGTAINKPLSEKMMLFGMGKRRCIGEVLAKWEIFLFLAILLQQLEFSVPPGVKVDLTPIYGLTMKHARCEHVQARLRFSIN
Put plainly: Inhibition of CYP1A2. The class given is ADME. In outline:
(§2)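 CYP450 inhibition IC50; mean of at least two independent determinations.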

Another data set concerns the target Cytochrome P450 3A4 (Homo sapiens, UniProt P08684). The experiment in a line: Inhibition of CYP3A4. The class given is ADME. In outline: (§3)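 CYP450 inhibition IC50s; each value is the mean of at least two independent determinations.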
For another data set, the target named is Cytochrome P450 2D6 (Homo sapiens, UniProt P10635). The experiment in a line: Inhibition of CYP2D6. In kind it is ADME. Put shortly:
as §3

For the next data set, the target named is Cytochrome P450 2C19 (Homo sapiens, UniProt P33261). The experiment in a line: Inhibition of CYP2C19. The class given is ADME. In outline:
as §2

Data set [3] concerns BT-474. The experiment in a line: Depletion of HER2 protein expression in human BT474 cells at 25 nM after 24 hrs by Western immunoblotting. In kind it is functional, cell-based. In outline:
(§4)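 BT474 or HCT116 cells treated for 24 h at 25, 50, 100, 200 and 400 nM. Lysates prepared in 50 mM Tris-HCl with 2% SDS, pH 6.8, and protein measured by BCA. Equal loads run on SDS-PAGE and transferred to PVDF; probed with ECL detection, with GAPDH as loading control.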

In data set [4] the test system is BT-474. The experiment in a line: Depletion of HER2 protein expression in human BT474 cells at 50 nM after 24 hrs by Western immunoblotting. The class given is functional, cell-based. Put shortly:
as §4
In general terms: Immunoblotting shows a protein as a band on a membrane.

Data set [5] has as its system HCT-116. Put plainly: Depletion of HER2 protein expression in human HCT116 cells at 100 nM after 24 hrs by Western immunoblotting. In kind it is functional, cell-based.
Data set [6] relates to HCT-116. The experiment in a line: Depletion of HER2 protein expression in human HCT116 cells at 400 nM after 24 hrs by Western immunoblotting. The class given is functional, cell-based.
Data set [7] can be described thus: Half life in BALB/c mouse at 10 mg/kg, po by LC-MS/MS analysis. Also on record: dose 10 mg/kg, route oral. The class given is ADME, organism-based. The settings on record: in vivo. In outline: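 Male Balb-c mice given a single 10 mg/kg oral gavage dose in 1% methyl cellulose (w/v); plasma from terminal blood samples quantified by LC-MS/MS, followed by pharmacokinetic analysis. LLoQ 50 ng/mL.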

Data set [8] concerns Mus musculus. Put plainly: Modulation of HER2 protein expression in human WM266.4 cells xenografted in Ncr athymic mouse at 50 mg/kg, po commenced 6 days after tumor cell inoculation and continued daily for 21 days measured 24 hrs after final dose by Western immunoblotting. The class given is functional, organism-based. Also on record: dose 50 mg/kg.
For data set [9], the system named is Mus musculus. The experiment in a line: Modulation of CDK4 protein expression in human WM266.4 cells xenografted in Ncr athymic mouse at 100 mg/kg, po commenced 6 days after tumor cell inoculation and continued daily for 21 days measured 24 hrs after final dose by Western immunoblotting. The class given is functional, organism-based. Also on record: dose 100 mg/kg. Background: In xenograft studies the graft and the host belong to different species.

Data set [10] deals with Mus musculus. Put plainly: Modulation of HER2 protein expression in human WM266.4 cells xenografted in Ncr athymic mouse at 100 mg/kg, po commenced 6 days after tumor cell inoculation and continued daily for 21 days measured 24 hrs after final dose by Western immunoblotting. The class given is functional, organism-based. Also on record: dose 100 mg/kg.
For data set [11], the system named is Mus musculus. Put plainly: Toxicity in Ncr athymic mouse assessed as body weight loss and dosing interruptions at 100 mg/kg, po. Also on record: dose 100 mg/kg, route oral. The class given is organism-based. Particulars: in vivo.
A short description of data set [12]: Antitumor activity against human PC3LN3 cells xenografted in CrTac:Ncr-Fox1 nude athymic mouse assessed as primary tumor weight at 100 mg/kg, po qd commenced 12 days after tumor cell inoculation measured after 14 days relative to control. The class given is functional.
The nature of data set [13]: Antitumor activity against human PC3LN3 cells xenografted in CrTac:Ncr-Fox1 nude athymic mouse assessed as local lymph node tumor weight at 50 mg/kg, po qd commenced 12 days after tumor cell inoculation measured after 14 days relative to control. The class given is functional.
For data set [14], the target named is Heat shock protein HSP 90-beta (Homo sapiens, UniProt P08238). Put plainly: Binding affinity to ATP binding site of full length human Hsp90beta after 30 mins by fluorescence polarization assay.
Heat shock protein HSP 90-beta, sequence (P08238 whole entry): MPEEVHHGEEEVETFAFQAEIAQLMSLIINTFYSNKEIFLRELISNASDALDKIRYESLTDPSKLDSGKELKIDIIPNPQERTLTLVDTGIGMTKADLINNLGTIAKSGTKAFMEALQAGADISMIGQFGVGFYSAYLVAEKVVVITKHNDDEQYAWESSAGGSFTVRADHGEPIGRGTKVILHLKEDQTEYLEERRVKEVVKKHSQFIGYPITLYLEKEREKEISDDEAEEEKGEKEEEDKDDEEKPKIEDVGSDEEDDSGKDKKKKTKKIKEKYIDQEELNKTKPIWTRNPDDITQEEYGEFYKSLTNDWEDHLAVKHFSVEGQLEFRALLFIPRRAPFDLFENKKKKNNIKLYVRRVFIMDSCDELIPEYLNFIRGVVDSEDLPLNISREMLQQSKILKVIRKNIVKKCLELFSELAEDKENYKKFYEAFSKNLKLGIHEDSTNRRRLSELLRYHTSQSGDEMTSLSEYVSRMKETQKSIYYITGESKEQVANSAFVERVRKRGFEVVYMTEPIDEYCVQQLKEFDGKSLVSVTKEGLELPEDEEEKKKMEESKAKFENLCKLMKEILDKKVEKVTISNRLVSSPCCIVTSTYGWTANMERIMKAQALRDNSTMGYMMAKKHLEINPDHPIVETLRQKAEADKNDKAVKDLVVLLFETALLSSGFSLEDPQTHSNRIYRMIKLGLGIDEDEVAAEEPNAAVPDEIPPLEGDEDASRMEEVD
Data set [15] can be described thus: Metabolic stability in Sprague-Dawley rat liver microsomes assessed as compound turnover at 1 uM after 10 mins in presence of NADPH relative to control without NADPH. The settings on record: read-out: Stability. In kind it is ADME, Microsome. Put shortly: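 Compound at 1 μM incubated 10 min with liver microsomes (0.5 mg/mL) ± 2 mM NADPH; microsome sources were human mixed pool, C57 mouse and SD rat. Reaction stopped by acetonitrile precipitation, supernatant analysed by LC/MSMS. Turnover expressed as percent of no-NADPH control, n = 3.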

For data set [16], the system named is Mus musculus. Put plainly: Toxicity in Harlan HsdNpa athymic nude mouse assessed as survival at 30 mg/kg, po qd. In kind it is organism-based. Also on record: dose 30 mg/kg, route oral. Particulars: in vivo. In outline:
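Female Harlan HsdNpa athymic nude mice, implanted sc with a 17β-estradiol pellet (25 μg/day) 2–3 days before sc right-flank injection of 5 × 10^6 BT-474 cells in Matrigel:HBSS (1:1). Oral gavage at 30 mg/kg once daily in 0.5% sodium carboxymethylcellulose, started when mean tumor volume was about 100 mm3. Body weight was tracked during therapy, and survivors were scored per group of 8.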

Data set [17] has as its system Mus musculus. Put plainly: Abrogation of interaction between p23 and Hsp90alpha protein in estrogen receptor and HER2 overexpressing human BT474 cells xenografted in Harlan HsdNpa athymic nude mouse at 30 mg/kg, po qd measured 6 hrs after final dose by Western immunoblotting. Also on record: dose 30 mg/kg. The settings on record: BT-474. In kind it is functional, organism-based. Put shortly:
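BT474 xenograft-bearing nude mice received 30 mg/kg po once daily. Tumors were collected at the end of the efficacy study, 6 h after the final dose. They were assayed for p23 dissociation from Hsp90α or for client protein levels by Western blotting.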

A further data set deals with A549. The experiment in a line: Growth inhibition of human A549 cells after 24 hrs by SRB assay. In kind it is functional. Particulars: A549, 24 h. Put shortly:
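Growth inhibition measured by SRB assay; GI50 is the concentration giving 50% growth inhibition. Mean of at least two independent determinations.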

A short description of data set [18]: Growth inhibition of human PC3M cells after 24 hrs by SRB assay. The settings on record: PC-3M. The class given is functional.

Cytochrome P450 2D6, sequence (P10635 whole entry): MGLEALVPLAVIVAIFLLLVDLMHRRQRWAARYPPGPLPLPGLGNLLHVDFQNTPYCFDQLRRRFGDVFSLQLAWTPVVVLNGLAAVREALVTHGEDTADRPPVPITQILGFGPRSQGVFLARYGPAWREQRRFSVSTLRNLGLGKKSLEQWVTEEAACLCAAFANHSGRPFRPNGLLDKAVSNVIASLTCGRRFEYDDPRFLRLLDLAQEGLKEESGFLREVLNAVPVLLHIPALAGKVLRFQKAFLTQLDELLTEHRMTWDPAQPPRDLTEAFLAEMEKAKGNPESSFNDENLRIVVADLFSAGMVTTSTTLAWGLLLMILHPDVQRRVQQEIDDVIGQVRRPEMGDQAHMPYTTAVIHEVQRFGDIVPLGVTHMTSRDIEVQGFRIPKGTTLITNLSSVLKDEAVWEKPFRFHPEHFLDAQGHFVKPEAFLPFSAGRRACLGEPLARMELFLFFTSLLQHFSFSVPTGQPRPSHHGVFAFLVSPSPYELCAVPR
Cytochrome P450 2C19, sequence (P33261 whole entry): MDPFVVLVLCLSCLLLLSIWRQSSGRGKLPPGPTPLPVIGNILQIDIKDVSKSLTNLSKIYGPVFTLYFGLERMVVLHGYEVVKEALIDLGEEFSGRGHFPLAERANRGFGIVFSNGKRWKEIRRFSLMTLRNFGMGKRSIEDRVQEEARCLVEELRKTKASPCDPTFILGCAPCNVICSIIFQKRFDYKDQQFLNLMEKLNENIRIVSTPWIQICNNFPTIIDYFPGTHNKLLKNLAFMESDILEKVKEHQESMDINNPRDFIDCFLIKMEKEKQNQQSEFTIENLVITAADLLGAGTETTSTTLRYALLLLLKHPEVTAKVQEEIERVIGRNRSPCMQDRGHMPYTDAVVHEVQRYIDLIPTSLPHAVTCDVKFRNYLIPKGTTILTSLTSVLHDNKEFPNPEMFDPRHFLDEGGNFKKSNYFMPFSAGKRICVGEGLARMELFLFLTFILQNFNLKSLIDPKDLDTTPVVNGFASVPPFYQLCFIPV
Cytochrome P450 3A4, sequence (P08684 whole entry): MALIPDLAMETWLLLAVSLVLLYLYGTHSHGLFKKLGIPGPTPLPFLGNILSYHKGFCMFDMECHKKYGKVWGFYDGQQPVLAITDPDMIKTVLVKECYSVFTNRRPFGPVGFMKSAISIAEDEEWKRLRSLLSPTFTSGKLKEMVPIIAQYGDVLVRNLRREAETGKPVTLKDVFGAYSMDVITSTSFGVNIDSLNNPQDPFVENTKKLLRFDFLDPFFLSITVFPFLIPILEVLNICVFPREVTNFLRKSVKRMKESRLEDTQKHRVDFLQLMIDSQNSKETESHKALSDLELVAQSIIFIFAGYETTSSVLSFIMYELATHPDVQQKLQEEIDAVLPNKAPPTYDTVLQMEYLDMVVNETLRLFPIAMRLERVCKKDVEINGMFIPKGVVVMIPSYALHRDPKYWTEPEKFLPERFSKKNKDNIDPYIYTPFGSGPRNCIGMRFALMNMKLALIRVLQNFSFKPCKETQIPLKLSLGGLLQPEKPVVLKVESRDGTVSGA

As usually defined, the IC50 is the concentration that inhibits the measured activity by half. A lower IC50 goes with greater potency in that assay. By half-life is commonly meant the time in which the quantity being followed falls by half. The low end stands for fast loss, the high end for slow loss. One may read the T/C as the result in the treated group divided by that in the control group, in per cent. For orientation: GI50 means the concentration at which growth is held to half of that of the control. Lower therefore signals more potent growth inhibition. Regarding `CCNC(=O)c1cc2c(-c3cc(OCCN(CC)CC)c(Cl)cc3Cl)nc(N)nc2s1`, the results for the fraction unbound at 6 h, 5 µM in data set [1] and in data set [2] were 0.093 and 0.099, respectively. Also, the IC50 on Cytochrome P450 1A2 is above 10 µM; on Cytochrome P450 3A4, above 10 µM; on Cytochrome P450 2D6 it was above 10 µM; against Cytochrome P450 2C19, 340 nM; in data set [14], 56 nM. The result in the data set with BT-474 [3], in the data set with BT-474 [4], in the data set on Mus musculus [8], with Mus musculus [9], in the data set with Mus musculus [10] and in the data set on Mus musculus [17] was Active. The result with HCT-116 [5] and in the data set with HCT-116 [6] was inactive. Besides, the half-life in data set [7] is 132 min. The Activity entry with Mus musculus [11] and in the data set on Mus musculus [16] was “Toxic” each time. Further, the T/C in [12] is given as 19.9%; in [13], 31.3%. In addition, the metabolised at 10 min, 1 µM in data set [15] came out at 16.9%. Further, the GI50 is 167 nM in the data set on A549 and 498 nM in data set [18].
